Data from ChEMBL document CHEMBL2157922, “Synthesis and antifungal activity of diverse C-2 pyridinyl and pyridinylvinyl substituted quinolines” (2012).
≈ marks a conversion by molar mass, not a printed value.

Key:
Cryptococcus neoformans [1] = test: Antifungal activity against Cryptococcus neoformans ATCC 32264 after 48 hrs by broth microdilution technique; type: functional; conditions: ATCC 32264, 48 h
Procedure, shortened: (§1)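 Yeasts were tested by CLSI broth microdilution in RPMI-1640 buffered to pH 7.0 with MOPS, with compound from 250 down to 0.98 in DMSO stocks. Trays were held at 30 °C in a moist, dark chamber. MIC100, the lowest concentration giving total visual inhibition against the growth control, was read by eye at 48 h.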

[2] = system: Trichophyton mentagrophytes; test: Antifungal activity against Trichophyton mentagrophytes ATCC 9972 after 48 hrs by broth microdilution technique; type: functional; conditions: ATCC 9972, 48 h
Procedure, shortened: (§2)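 Moulds and dermatophytes were run by CLSI broth microdilution in MOPS-buffered RPMI-1640 at pH 7.0. Aspergillus was incubated at 30 °C and dermatophytes at 28–30 °C, in a moist, dark chamber. MIC100, the lowest concentration with no visible growth, was read visually at a time set by growth of the control fungus.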

Cryptococcus neoformans [3] = test: Antifungal activity against Cryptococcus neoformans IM 972751 after 48 hrs by broth microdilution technique; type: functional; conditions: IM 972751, 48 h
Procedure, shortened: (§3)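 C. neoformans was tested by 96-well RPMI-1640 microdilution, with DMSO-matched growth and sterility control wells. Plates were incubated 48 h at 30 °C in a moist, dark chamber and read at OD405. % inhibition = 100 − (CTW − SCW)/(GCW − SCW), in duplicate. For the clinical isolates, MIC80 and MIC50 are the lowest concentrations giving 80% and 50% inhibition.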

Cryptococcus neoformans [4] = test: Antifungal activity against Cryptococcus neoformans IM 00319 after 48 hrs by broth microdilution technique; type: functional; conditions: IM 00319, 48 h; procedure, shortened: as §3
Candida albicans [5] = test: Antifungal activity against Candida albicans ATCC 10231 at 31.2 ug/ml after 24 hrs; type: functional; conditions: ATCC 10231, 24 h
Procedure, shortened: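 C. albicans was grown in 96-well RPMI-1640 broth microdilution with compound wells diluted from DMSO stocks. Growth wells with matched DMSO and sterility wells were included. After 24 h at 30 °C in a moist, dark chamber, OD405 was read. % inhibition = 100 − (CTW − SCW)/(GCW − SCW) OD, done in duplicate.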

Nannizzia gypsea = test: Antifungal activity against Microsporum gypseum CCC 115 after 48 hrs by broth microdilution technique; type: functional; conditions: CCC 115, 48 h; procedure, shortened: as §2
Cryptococcus neoformans [6] = test: Antifungal activity against Cryptococcus neoformans IM 983040 after 48 hrs by broth microdilution technique; type: functional; conditions: IM 983040, 48 h; procedure, shortened: as §3
Cryptococcus neoformans [7] = test: Antifungal activity against Cryptococcus neoformans IM 983036 after 48 hrs by broth microdilution technique; type: functional; conditions: IM 983036, 48 h; procedure, shortened: as §3
Trichophyton rubrum = test: Antifungal activity against Trichophyton rubrum CCC 113 after 48 hrs by broth microdilution technique; type: functional; conditions: CCC 113, 48 h
Aspergillus niger = test: Antifungal activity against Aspergillus niger ATCC 9029 after 48 hrs by broth microdilution technique; type: functional; conditions: ATCC 9029, 48 h; procedure, shortened: as §2
Candida albicans [8] = test: Antifungal activity against Candida albicans ATCC 10231 after 48 hrs by broth microdilution technique; type: functional; conditions: ATCC 10231, 48 h; procedure, shortened: as §1
Candida albicans [9] = test: Antifungal activity against Candida albicans CCC 130 after 48 hrs by broth microdilution technique; type: functional; conditions: CCC 130, 48 h
Nakaseomyces glabratus = test: Antifungal activity against Candida glabrata CCC 115 after 48 hrs by broth microdilution technique; type: functional; conditions: CCC 115, 48 h
Cryptococcus neoformans [10] = test: Antifungal activity against Cryptococcus neoformans IM 042074 after 48 hrs by broth microdilution technique; type: functional; conditions: IM 042074, 48 h; procedure, shortened: as §3
Candida albicans [11] = test: Antifungal activity against Candida albicans CCC 127 after 48 hrs by broth microdilution technique; type: functional; conditions: CCC 127, 48 h
Cryptococcus neoformans [12] = test: Antifungal activity against Cryptococcus neoformans ATCC 32264 at 31.2 ug/ml after 48 hrs; type: functional; conditions: ATCC 32264, 48 h; procedure, shortened: as §3
Candida tropicalis = test: Antifungal activity against Candida tropicalis CCC 131 after 48 hrs by broth microdilution technique; type: functional; conditions: CCC 131, 48 h
Pichia kudriavzevii = test: Antifungal activity against Candida krusei CCC 117 after 48 hrs by broth microdilution technique; type: functional; conditions: CCC 117, 48 h
Saccharomyces cerevisiae = test: Antifungal activity against Saccharomyces cerevisiae ATCC 9763 after 48 hrs by broth microdilution technique; type: functional; conditions: ATCC 9763, 48 h; procedure, shortened: as §1
Aspergillus fumigatus = test: Antifungal activity against Aspergillus fumigatus ATCC 26934 after 48 hrs by broth microdilution technique; type: functional; conditions: ATCC 26934, 48 h; procedure, shortened: as §2
Candida albicans [13] = test: Antifungal activity against Candida albicans CCC 128 after 48 hrs by broth microdilution technique; type: functional; conditions: CCC 128, 48 h
Aspergillus flavus = test: Antifungal activity against Aspergillus flavus ATCC 9170 after 48 hrs by broth microdilution technique; type: functional; conditions: ATCC 9170, 48 h; procedure, shortened: as §2
Candida parapsilosis = test: Antifungal activity against Candida parapsilosis CCC 124 after 48 hrs by broth microdilution technique; type: functional; conditions: Lodderomyces parapsilosis, CCC 124, 48 h
Candida albicans [14] = test: Antifungal activity against Candida albicans CCC 130 after 24 hrs by broth microdilution technique; conditions: CCC 130, 24 h
Candida albicans [15] = test: Antifungal activity against Candida albicans CCC 125 after 48 hrs by broth microdilution technique; type: functional; conditions: CCC 125, 48 h
Cryptococcus neoformans [16] = test: Antifungal activity against Cryptococcus neoformans IM 972724 after 48 hrs by broth microdilution technique; type: functional; conditions: IM 972724, 48 h; procedure, shortened: as §3
Candida albicans [17] = test: Antifungal activity against Candida albicans CCC 129 after 48 hrs by broth microdilution technique; type: functional; conditions: CCC 129, 48 h
Candida albicans [18] = test: Antifungal activity against Candida albicans CCC 126 after 48 hrs by broth microdilution technique; type: functional; conditions: CCC 126, 48 h

Fc1ccc2nc(/C=C/c3ccccn3)ccc2c1
MFC (Cryptococcus neoformans [1]): > 250 µg/mL
MIC (Cryptococcus neoformans [1]): 125 µg/mL (≈ 499 µM)
MIC50 (Cryptococcus neoformans [1]): 15.6 µg/mL (≈ 62.3 µM)
MIC80 (Cryptococcus neoformans [1]): 31.2 µg/mL (≈ 125 µM)
MFC [2]: > 250 µg/mL
MIC [2]: 125 µg/mL (≈ 499 µM)
MIC50 (Cryptococcus neoformans [3]): 15.6 µg/mL (≈ 62.3 µM)
MIC80 (Cryptococcus neoformans [3]): 31.2 µg/mL (≈ 125 µM)
MIC50 (Cryptococcus neoformans [4]): 15.6 µg/mL (≈ 62.3 µM)
MIC80 (Cryptococcus neoformans [4]): 62.5 µg/mL (≈ 250 µM)
inhibition at 31.2 µg/mL (Candida albicans [5]): 80%
MFC (Nannizzia gypsea): > 250 µg/mL
MIC (Nannizzia gypsea): 125 µg/mL (≈ 499 µM)
MIC50 (Cryptococcus neoformans [6]): 31.2 µg/mL (≈ 125 µM)
MIC80 (Cryptococcus neoformans [6]): 62.5 µg/mL (≈ 250 µM)
MIC50 (Cryptococcus neoformans [7]): 31.2 µg/mL (≈ 125 µM)
MIC80 (Cryptococcus neoformans [7]): 62.5 µg/mL (≈ 250 µM)
MFC (Trichophyton rubrum): > 250 µg/mL
MIC (Trichophyton rubrum): 125 µg/mL (≈ 499 µM)
MIC (Aspergillus niger): > 250 µg/mL
MFC (Candida albicans [8]): > 250 µg/mL
MIC (Candida albicans [8]): 125 µg/mL (≈ 499 µM)
MIC50 (Candida albicans [8]): 15.6 µg/mL (≈ 62.3 µM)
MIC80 (Candida albicans [8]): 31.2 µg/mL (≈ 125 µM)
MIC80 (Candida albicans [9]): 31.2 µg/mL (≈ 125 µM)
MIC50 (Nakaseomyces glabratus): 15.6 µg/mL (≈ 62.3 µM)
MIC80 (Nakaseomyces glabratus): 31.2 µg/mL (≈ 125 µM)
MIC50 (Cryptococcus neoformans [10]): 15.6 µg/mL (≈ 62.3 µM)
MIC80 (Cryptococcus neoformans [10]): 62.5 µg/mL (≈ 250 µM)
MIC50 (Candida albicans [11]): 31.2 µg/mL (≈ 125 µM)
MIC80 (Candida albicans [11]): 62.5 µg/mL (≈ 250 µM)
inhibition at 31.2 µg/mL (Cryptococcus neoformans [12]): 80%
MIC50 (Candida tropicalis): 62.5 µg/mL (≈ 250 µM)
MIC80 (Candida tropicalis): 125 µg/mL (≈ 499 µM)
MIC50 (Pichia kudriavzevii): 15.6 µg/mL (≈ 62.3 µM)
MIC80 (Pichia kudriavzevii): 31.2 µg/mL (≈ 125 µM)
MFC (Saccharomyces cerevisiae): > 250 µg/mL
MIC (Saccharomyces cerevisiae): 250 µg/mL (≈ 999 µM)
MFC (Aspergillus fumigatus): > 250 µg/mL
MIC (Aspergillus fumigatus): 250 µg/mL (≈ 999 µM)
MIC50 (Candida albicans [13]): 31.2 µg/mL (≈ 125 µM)
MIC80 (Candida albicans [13]): 62.5 µg/mL (≈ 250 µM)
MFC (Aspergillus flavus): > 250 µg/mL
MIC (Aspergillus flavus): 250 µg/mL (≈ 999 µM)
MIC50 (Candida parapsilosis): 7.8 µg/mL (≈ 31.2 µM)
MIC80 (Candida parapsilosis): 15.6 µg/mL (≈ 62.3 µM)
MIC50 (Candida albicans [14]): 15.6 µg/mL (≈ 62.3 µM)
MIC50 (Candida albicans [15]): 15.6 µg/mL (≈ 62.3 µM)
MIC80 (Candida albicans [15]): 31.2 µg/mL (≈ 125 µM)
MIC50 (Cryptococcus neoformans [16]): 31.2 µg/mL (≈ 125 µM)
MIC80 (Cryptococcus neoformans [16]): 62.5 µg/mL (≈ 250 µM)
MIC50 (Candida albicans [17]): 31.2 µg/mL (≈ 125 µM)
MIC80 (Candida albicans [17]): 62.5 µg/mL (≈ 250 µM)
MIC50 (Candida albicans [18]): 62.5 µg/mL (≈ 250 µM)
MIC80 (Candida albicans [18]): 62.5 µg/mL (≈ 250 µM)

Clc1ccc2nc(/C=C/c3ccncc3)ccc2c1
MFC (Cryptococcus neoformans [1]): 250 µg/mL (≈ 937 µM)
MIC (Cryptococcus neoformans [1]): 125 µg/mL (≈ 469 µM)
MIC50 (Cryptococcus neoformans [1]): 15.6 µg/mL (≈ 58.5 µM)
MIC80 (Cryptococcus neoformans [1]): 31.2 µg/mL (≈ 117 µM)
MFC [2]: 125 µg/mL (≈ 469 µM)
MIC [2]: 62 µg/mL (≈ 232 µM)
MIC50 (Cryptococcus neoformans [3]): 15.6 µg/mL (≈ 58.5 µM)
MIC80 (Cryptococcus neoformans [3]): 31.2 µg/mL (≈ 117 µM)
MIC50 (Cryptococcus neoformans [4]): 31.2 µg/mL (≈ 117 µM)
MIC80 (Cryptococcus neoformans [4]): 62.5 µg/mL (≈ 234 µM)
inhibition at 31.2 µg/mL (Candida albicans [5]): 80%
MFC (Nannizzia gypsea): 125 µg/mL (≈ 469 µM)
MIC (Nannizzia gypsea): 62 µg/mL (≈ 232 µM)
MIC50 (Cryptococcus neoformans [6]): 15.6 µg/mL (≈ 58.5 µM)
MIC80 (Cryptococcus neoformans [6]): 62.5 µg/mL (≈ 234 µM)
MIC50 (Cryptococcus neoformans [7]): 7.8 µg/mL (≈ 29.2 µM)
MIC80 (Cryptococcus neoformans [7]): 62.5 µg/mL (≈ 234 µM)
MFC (Trichophyton rubrum): 125 µg/mL (≈ 469 µM)
MIC (Trichophyton rubrum): 62 µg/mL (≈ 232 µM)
MFC (Aspergillus niger): > 250 µg/mL
MIC (Aspergillus niger): 250 µg/mL (≈ 937 µM)
MFC (Candida albicans [8]): > 250 µg/mL
MIC (Candida albicans [8]): 125 µg/mL (≈ 469 µM)
MIC50 (Candida albicans [8]): 15.6 µg/mL (≈ 58.5 µM)
MIC80 (Candida albicans [8]): 31.2 µg/mL (≈ 117 µM)
MIC80 (Candida albicans [9]): 62.5 µg/mL (≈ 234 µM)
MIC50 (Nakaseomyces glabratus): > 250 µg/mL
MIC80 (Nakaseomyces glabratus): > 250 µg/mL
MIC50 (Cryptococcus neoformans [10]): 15.6 µg/mL (≈ 58.5 µM)
MIC80 (Cryptococcus neoformans [10]): 62.5 µg/mL (≈ 234 µM)
MIC50 (Candida albicans [11]): 31.2 µg/mL (≈ 117 µM)
MIC80 (Candida albicans [11]): 62.5 µg/mL (≈ 234 µM)
MIC50 (Candida tropicalis): 31.2 µg/mL (≈ 117 µM)
MIC80 (Candida tropicalis): 125 µg/mL (≈ 469 µM)
MIC50 (Pichia kudriavzevii): > 250 µg/mL
MIC80 (Pichia kudriavzevii): > 250 µg/mL
MFC (Saccharomyces cerevisiae): > 250 µg/mL
MIC (Saccharomyces cerevisiae): 125 µg/mL (≈ 469 µM)
MFC (Aspergillus fumigatus): > 250 µg/mL
MIC (Aspergillus fumigatus): 250 µg/mL (≈ 937 µM)
MIC50 (Candida albicans [13]): 62.5 µg/mL (≈ 234 µM)
MIC80 (Candida albicans [13]): 125 µg/mL (≈ 469 µM)
MFC (Aspergillus flavus): > 250 µg/mL
MIC (Aspergillus flavus): 250 µg/mL (≈ 937 µM)
MIC50 (Candida parapsilosis): > 250 µg/mL
MIC80 (Candida parapsilosis): > 250 µg/mL
MIC50 (Candida albicans [14]): 31.2 µg/mL (≈ 117 µM)
MIC50 (Candida albicans [15]): 31.2 µg/mL (≈ 117 µM)
MIC80 (Candida albicans [15]): 125 µg/mL (≈ 469 µM)
MIC50 (Cryptococcus neoformans [16]): 31.2 µg/mL (≈ 117 µM)
MIC80 (Cryptococcus neoformans [16]): 62.5 µg/mL (≈ 234 µM)
MIC50 (Candida albicans [17]): 31.2 µg/mL (≈ 117 µM)
MIC80 (Candida albicans [17]): 62.5 µg/mL (≈ 234 µM)
MIC50 (Candida albicans [18]): 31.2 µg/mL (≈ 117 µM)
MIC80 (Candida albicans [18]): 62.5 µg/mL (≈ 234 µM)
